Where a name gives a salt, the structure may show the parent alone.

The source of these data is article PMC6246805 (SLAS discovery : advancing life sciences R & D, 2018).

Test [1] relates to IucA. The conditions noted are these: read-out: KM for IucA; cited from earlier work.
The target of test [2] is T1, aerobactin synthetase IucA (Klebsiella pneumoniae, UniProt A0A1A9TA96). The class given is biochemical, hypervirulent K. pneumoniae hvKP1. The conditions noted are these: for inhibition of IucA in pilot screen and follow-up: pilot screen of 4,400 bioactives, enzyme-initiated protocol; for effect of increasing IucA concentration on apparent potency: 20, 200, or 2,000 nM IucA; for effect of increasing IucA concentration on apparent potency / effect of 1 h pre-incubation with IucA on apparent potency: MG assay; for effect of 1 h pre-incubation with IucA on apparent potency: compared to reactions without pre-incubation.

The next test relates to bacterial IspE kinase. Particulars: cited from earlier work.
The target of test [3] is T1, aerobactin synthetase IucA. The test can be described thus: Orthogonal luminescence. The class given is biochemical, hypervirulent K. pneumoniae hvKP1. Particulars: 30 min pre-incubation, substrate-initiated.
The conditions of test [4]: ref PubChem database; cited from earlier work.
Another test concerns RecA. The conditions noted are these: cited from earlier work.
Another test deals with human RAD51 recombinase. The conditions noted are these: cited from earlier work.
Test [5] has as its system IucA. The test can be described thus: Fluorescence-based thermal shift assay. The class given is binding, hypervirulent K. pneumoniae hvKP1. Particulars: substrates ATP (1.5 mM) and citrate (1.5 mM). Put shortly:
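Purified IucA (10 μg per sample) with 5× SYPRO Orange, in the more concentrated buffer used for substrate runs: 50 mM HEPES, 150 mM NaCl, 0.2 mM TCEP, pH 7.5. ATP and citrate were each at 1.5 mM. Samples were heated from 25 to 99 °C over 45 min in a real-time PCR instrument, reading fluorescence (ex 545/em 568 nm) every 0.5 °C. TM was taken as the maximum of the first derivative of the melt curve.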

With `O=C(O)CC(O)(CC(=O)O)C(=O)O` [citrate, sodium citrate tribasic dihydrate], the Km (in general, the substrate concentration at which the rate is half of its maximum) with IucA [1] was 180 ± 30 µM.

For the compound `O=C(O)c1cc[c]([Hg][Cl])cc1` [4-chloromercuribenzoic acid, reference compound], the “inhibition of IucA in pilot screen and follow-up” value (“inhibition of IucA” below) in test [2] was “identified in the initial screen”.

`CC(=O)[O][Hg][c]1ccccc1` [phenylmercuric acetate, reference compound]: the “inhibition of IucA” value in test [2] is “identified in the initial screen”.

For `O=c1c2ccccc2nc(-c2cccnc2)n1-c1ccc(Br)cc1` [CB05], the “inhibition of IspE kinase” value with bacterial IspE kinase was “potent inhibitors”.

Turning to `COc1ccc(-n2c(-c3cccnc3)nc3ccccc3c2=O)cc1` [CB04], the “inhibition of IspE kinase” value in the test with bacterial IspE kinase is given as “potent inhibitors”.

For `CC1=NN(c2nc(-c3ccc(Cl)cc3)cs2)C(=O)/C1=C\c1ccc2c(c1)OCO2` [CB02], the “dose-dependent activity, secondary luminescence assay” value in test [3] is “most potent dose-dependent activity”. Also, in test [2], the “effect of increasing IucA concentration on apparent potency” value was “apparent potency was reduced” and the “effect of 1 h pre-incubation with IucA on apparent potency” value is “increased apparent potency”. Besides, the “dose-dependent activity, primary substrate-initiated MG assay” value in test [2] (purchased compounds, substrate-initiated protocol) is on record as “highest potency”. Also, the “reported active in unique PubChem bioassays” value in test [4] is 2 out of 8.

As to `O=c1c2ccccc2nc(/C=C/c2cccnc2)n1Cc1ccccc1` [CB06], in test [2], the “effect of increasing IucA concentration on apparent potency” value is reported as “apparent potency was reduced” and the “effect of 1 h pre-incubation with IucA on apparent potency” value was “increased apparent potency”. In addition, the “inhibition of E. coli RecA” value with RecA was “did not inhibit”. For the same compound, the “inhibition of human RAD51 recombinase” value in the test with human RAD51 recombinase is “inhibitor”.

Turning to `C[CH2][Hg][S]c1ccccc1C(=O)[O-].[Na+]` [thiomersal, reference compound], the “inhibition of IucA” value in test [2] is reported as “identified in the initial screen”.

Turning to `Nc1ncnc2c1ncn2[C@@H]1O[C@H](COP(=O)(O)OP(=O)([O-])OP(=O)([O-])O)[C@@H](O)[C@H]1O.[Na+].[Na+]` [ATP, adenosine triphosphate disodium salt hydrate], in the test on IucA [1], the Michaelis constant (Km) was 130 ± 30 µM. For the same compound, in the test on IucA [5], the “shift in the melting temperature (TM) of IucA” value was “+2–5 °C”.

In the case of `O=c1c2ccccc2[se]n1-c1ccccc1` [Ebselen, reference compound], in test [2], the “inhibition of IucA” value is “identified as an inhibitor”.

On to `O=C([O-])c1ccccc1-c1c2cc(Br)c(=O)cc-2oc2[c]([Hg+])c([O-])c(Br)cc12.[Na+].[Na+].[OH-]` [Merbromin, reference compound], for which the “inhibition of IucA” value in test [2] is “identified in the initial screen”.
